# From ChEMBL document CHEMBL1130289, “Polyanion inhibitors of human immunodeficiency virus and other viruses. 5. Telomerized anionic surfactants derived from amino acids” (J Med Chem, 1997)
# What was measured:
# CEM-4 = assay: Cytotoxic concentration required to reduce the viability of uninfected cells by 50% after 5 days of incubation in the presence on CEM-4 cells.; assay type: functional; conditions: Homo sapiens, CEM-4, 120 h
# In short: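 Uninfected CEM-4 cells were incubated with compound for 5 days. CC50 is the concentration that reduced viability by 50%. Values average at least two separate experiments.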
# [1] = system: Human immunodeficiency virus 1; assay: Inhibitory concentration required to inhibit HIV-induced cytopathicity in CEM-4 cells by 50% based in the MTT assay; Not active; assay type: functional, organism-based
# [2] = system: Human immunodeficiency virus 1; assay: Inhibitory concentration required to inhibit HIV-induced cytopathicity in CEM-4 cells by 50% based in the MTT assay; assay type: functional, organism-based; conditions: Human immunodeficiency virus 1, CEM-4
# [3] = system: Human immunodeficiency virus 2; assay: Concentration required to inhibit by 50% syncytium formation between MOLT-4 cells and HIV-2 (ROD) infected HUT-78 cells; assay type: functional, organism-based; conditions: Human immunodeficiency virus 2, MOLT-4
# In short: (§1)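 Uninfected MOLT-4 cells were co-cultured with HUT-78 cells chronically infected with HIV-1 (IIIB) or HIV-2 (ROD), in the presence of compound. The end point was syncytium formation, and IC50 is the concentration giving 50% inhibition. Values are means of two separate experiments.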
# Vero = assay: Minimum cytotoxic concentration required to cause a microscopically detectable alteration of normal cell morphology in Vero cells; assay type: functional, Chlorocebus sabaeus
# In short: (§2)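 Uninfected E6SM, HeLa or Vero cells were exposed to compound and examined by microscopy. MCC is the lowest concentration causing a detectable alteration of normal cell morphology.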
# Semliki Forest virus = assay: Concentration required to inhibit forest induced cytopathicity in Vero cells by 50%; assay type: functional, organism-based
# In short: (§3)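 Virus was added to the cell monolayers in the presence of compound. Incubation continued until the viral cytopathic effect was scored. IC50 is the concentration that reduced virus-induced cytopathicity by 50%.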
# Poliovirus 1 = assay: Concentration required to inhibit Polio-1 induced cytopathicity in HeLa cells by 50%; assay type: functional, organism-based; conditions: Enterovirus C
# [4] = system: Human immunodeficiency virus 2; assay: Concentration required to inhibit HIV-2 induced cytopathicity in MT-4 cells by 50%; assay type: functional, organism-based; conditions: Human immunodeficiency virus 2, MT4
# In short: (§4)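 MT-4 cells were infected with HIV-1 (strain HTLV-IIIB/LAI) or HIV-2 (strain LAV-2 ROD) and exposed to compound. IC50 is the concentration that inhibited HIV-induced cytopathicity by 50%. Values are means of two separate experiments.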
# E6SM = assay: Minimum cytotoxic concentration required to cause a microscopically detectable alteration of normal cell morphology in E6SM cells; assay type: functional, Homo sapiens; in short: as §2
# MT4 = assay: Concentration required to reduce the viability of mock-infected MT-4 cells by 50%; assay type: functional; conditions: Homo sapiens
# In short: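 Mock-infected MT-4 cells were exposed to compound. CC50 is the concentration that reduced cell viability by 50%. Values are means of two separate experiments.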
# Human respirovirus 3 = assay: Concentration required to inhibit parainfluenza-3 induced cytopathicity in Vero cells by 50%; assay type: functional, organism-based; conditions: Human respirovirus 3, Vero; in short: as §3
# [5] = system: Vesicular stomatitis virus; assay: Concentration required to inhibit vesicular stomatitis induced cytopathicity in E6SM cells by 50%; assay type: functional, organism-based
# Vaccinia virus = assay: Concentration required to inhibit Vaccinia induced cytopathicity in E6SM cells by 50%; assay type: functional, organism-based; conditions: Orthopoxvirus vaccinia
# Human alphaherpesvirus 1 [6] = assay: Concentration required to inhibit HSV-1(KOS) induced cytopathicity in E6SM cells by 50%; conditions: Human alphaherpesvirus 1, E6SM
# [7] = system: Human immunodeficiency virus 1; assay: Concentration required to inhibit by 50% syncytium formation between MOLT-4 cells and HIV-1(IIIB); assay type: functional, organism-based; conditions: Human immunodeficiency virus 1, MOLT-4; in short: as §1
# Human betaherpesvirus 5 [8] = assay: Concentration required to inhibit HCMV(Davis) induced cytopathicity in HEL cells by 50%; assay type: functional, organism-based; conditions: Human betaherpesvirus 5, HEL; in short: as §3
# Human alphaherpesvirus 2 = assay: Concentration required to inhibit HSV-2(G) induced cytopathicity in E6SM cells by 50%; conditions: Human alphaherpesvirus 2, E6SM
# HEL = assay: Minimum cytotoxic concentration required to cause a microscopically detectable alteration of normal cell morphology in HEL cells; assay type: functional, Homo sapiens
# Sindbis virus = assay: Concentration required to inhibit Sindbis induced cytopathicity in Vero cells by 50%; assay type: functional, organism-based; in short: as §3
# [9] = system: Mammalian orthoreovirus 1; assay: Concentration required to inhibit reovirus-1 induced cytopathicity in Vero cells by 50%; assay type: functional, organism-based; conditions: Mammalian orthoreovirus 1, Vero; in short: as §3
# HeLa = assay: Minimum cytotoxic concentration required to cause a microscopically detectable alteration of normal cell morphology in HeLa cells; assay type: functional, Homo sapiens; in short: as §2
# Coxsackievirus = assay: Concentration required to inhibit Coxsackie induced cytopathicity in HeLa cells by 50%; assay type: functional, organism-based; in short: as §3
# [10] = system: Human immunodeficiency virus 1; assay: Concentration required to inhibit HIV-1 induced cytopathicity in MT-4 cells by 50%; assay type: functional, organism-based; conditions: Human immunodeficiency virus 1, MT4; in short: as §4
# Human betaherpesvirus 5 [11] = assay: Concentration required to inhibit HCMV(AD169) induced cytopathicity in HEL cells by 50%; assay type: functional, organism-based; conditions: Human betaherpesvirus 5, HEL; in short: as §3
# Tacaribe virus = assay: Concentration required to inhibit Tacaribe induced cytopathicity in Vero cells by 50%; assay type: functional, cell-based; conditions: Mammarenavirus tacaribeense
# Junin virus = assay: Concentration required to inhibit Junin induced cytopathicity in Vero cells by 50%; assay type: functional, organism-based; conditions: Mammarenavirus juninense
# Human alphaherpesvirus 1 [12] = assay: Concentration required to inhibit HSV-1 TK-(B2006) induced cytopathicity in E6SM cells by 50%; conditions: Human alphaherpesvirus 1, E6SM
structure (smiles),measurement,setting,value
CCCCCCCCCCCCSCCCCC(=O)NCCCCCCCCCCC(=O)NC(CCC(=O)[O-])C(=O)O.[Na+] (configuration not stated),CC50,CEM-4,> 100 µg/mL
same,IC50,[1],Not Active
CCCCCCCCCCCCSCCCCCCC(=O)N(CC)CCCCCCCCCCC(=O)NC(CCC(=O)[O-])C(=O)O.[Na+] (configuration not stated),CC50,CEM-4,> 100 µg/mL
same,IC50,[2],21 µg/mL
CCCCCCCCCCCCSCCCCCCCCCCCCCCCCCCCCCCCCCCCCCCC(=O)NCCCCCCCCCCC(=O)NC(CCC(=O)[O-])C(=O)O.[Na+] (configuration not stated),CC50,CEM-4,> 100 µg/mL
same,IC50,[2],15 µg/mL
CCCCCCCCCCCCSCCCCCCCCCCCCCCC(=O)NCCCCCCCCCCC(=O)NC(CCC(=O)[O-])C(=O)O.[Na+] (configuration not stated),CC50,CEM-4,> 100 µg/mL
same,IC50,[2],12 µg/mL
CCCCCCCCCCCCSCCCCCCCCCCC(=O)N(CC)CCCCCCCCCCC(=O)NCC(=O)[O-].[Na+],CC50,CEM-4,> 100 µg/mL
same,IC50,[2],120 µg/mL
CCCCCCCCCCCCSCCCCCCCCCCCCCCCCCCCCCCCCCCC(=O)N(C)CCCCCCCCCCC(=O)[O-].[Na+],CC50,CEM-4,> 200 µg/mL
same,IC50,[1],Not Active
CCCCCCCCCCCCSCCCCCCCCCCCCCCCCCCCCCCC(=O)N(CC)CCCCCCCCCCC(=O)[O-].[Na+],CC50,CEM-4,50 µg/mL
same,IC50,[2],4 µg/mL
CCCCCCCCCCCCSCCCCCCCCCCCCCCCCC(=O)N(CC)CCCCCCCCCCC(=O)NCCC(=O)[O-].[Na+],CC50,CEM-4,> 100 µg/mL
same,IC50,[1],Not Active
CCCCCCCCCCCCSCCCCCCCCCCCCCCCCCCCCCCCCCCCCC(=O)NCCCCCCCCCCC(=O)NCC(=O)[O-].[Na+],CC50,CEM-4,> 300 µg/mL
same,IC50,[2],194 µg/mL
CCCCCCCCCCCCSCCCCCCCCCCCCCCCCCCCCCCCCCCCCCCCCCCCCCCCCC(=O)N(C)CCCCCCCCCCC(=O)[O-].[Na+],CC50,CEM-4,> 200 µg/mL
same,IC50,[1],Not Active
CCCCCCCCCCCCSCCCCCCCCCCCCCCCCCCCCCCCCCCCCCCCCCCCCCCCCC(=O)NCCCCCCCCCCC(=O)[O-].[Na+],IC50,[3],50 µg/mL
same,MMC,Vero,>200 µg/mL
same,IC50,Semliki Forest virus,> 200 µg/mL
same,IC50,Poliovirus 1,> 200 µg/mL
same,CC50,CEM-4,> 50 µg/mL
same,IC50,[4],1.3 µg/mL
same,MMC,E6SM,200 µg/mL
same,CC50,MT4,> 250 µg/mL
same,IC50,Human respirovirus 3,> 200 µg/mL
same,IC50,[5],> 100 µg/mL
same,IC50,Vaccinia virus,> 100 µg/mL
same,IC50,Human alphaherpesvirus 1 [6],> 100 µg/mL
same,IC50,[7],30 µg/mL
same,IC50,[1],Not Active
same,IC50,Human betaherpesvirus 5 [8],15 µg/mL
same,IC50,Human alphaherpesvirus 2,20 µg/mL
same,MMC,HEL,>50 µg/mL
same,IC50,Sindbis virus,> 200 µg/mL
same,IC50,[9],> 200 µg/mL
same,MMC,HeLa,>200 µg/mL
same,IC50,Coxsackievirus,> 200 µg/mL
same,IC50,[10],5 µg/mL
same,IC50,Human betaherpesvirus 5 [11],40 µg/mL
same,IC50,Tacaribe virus,> 50 µg/mL
same,IC50,Junin virus,> 50 µg/mL
same,IC50,Human alphaherpesvirus 1 [12],> 100 µg/mL
CCCCCCCCCCCCSCCCCCCCCCCCCCCCCCCCCCCCCCCCCCCCCCCCCCCCCCCCCCCCCCCCCCCCCCCCCC(=O)N(CC)CCCCCCCCCCC(=O)NCCC(=O)[O-].[Na+],CC50,CEM-4,> 100 µg/mL
same,IC50,[1],Not Active
CCCCCCCCCCCCSCCCCCCCCCCCCCCCCCCCCCCCCCCCCCCCCCCCCCCCCCCCCCCCCCCCCCCCCCCCCCCCCCCCCCCCCCCCCCCCCC(=O)N(CC)CCCCCCCCCCC(=O)[O-].[Na+],CC50,CEM-4,30 µg/mL
same,IC50,[2],5 µg/mL
CCCCCCCCCCCCSCCCCCCCCCCCCCCCCC(=O)NCCCCCCCCCCC(=O)NCCC(=O)[O-].[Na+],CC50,CEM-4,> 100 µg/mL
same,IC50,[1],Not Active
